ChEMBL document CHEMBL5136966, “Synthesis and biological evaluation of N 6 derivatives of 8-azapurine as novel antiplatelet agents” (RSC Med Chem, 2021)

What was measured:
[1] = Antiplatelet activity against ADP-induced human platelet in platelet rich plasma assessed as inhibition of platelet aggregation at 10 uM preincubated for 2 mins followed by ADP stimulation and measured for 5 mins by aggregometry relative to control; assay type: functional; settings: 7 min
In short: (§1)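 Human whole blood anticoagulated with 3.8% sodium citrate (1:9 v/v); PRP by centrifugation at 300 rpm for 20 min at room temperature, PPP at 900 rpm for 10 min. Compound in DMSO (final under 0.5%) added to PRP, 2 min at 37 °C, then ADP 10 μM. Aggregometer stirred at 900 rpm, 37 °C, calibrated with PRP and PPP, read 5 min (Born). Inhibition from maximal trace height versus DMSO vehicle.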

[2] = Antiplatelet activity against ADP-induced human platelet in platelet rich plasma assessed as inhibition of platelet aggregation preincubated for 2 mins followed by ADP stimulation and measured for 5 mins by aggregometry; assay type: functional, cell-based; in short: as §1
[3] = Antiplatelet activity against ADP-induced human platelet in platelet rich plasma assessed as inhibition of platelet aggregation at 3 uM preincubated for 2 mins followed by ADP stimulation and measured for 5 mins by aggregometry relative to control; assay type: functional; settings: 7 min; in short: as §1
[4] = Stability of compound in fasted-state simulated intestinal fluid incubated for 1 day; assay type: ADME; settings: read-out: Stability
Mus musculus [5] = assay: Antiplatelet activity against ADP-induced platelet aggregation in mouse assessed as inhibition of platelet aggregation at 5 mg/kg, po measured after 1 hr by turbidimetric method relative to control; assay type: functional
In short: (§2)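 Male mice of about 20 g received compound iv (2.5 mg/kg) or orally (5 mg/kg). After 1 h, blood was drawn from the abdominal aorta into 3.8% citrate. PRP was obtained at 1000 rpm for 7 min, adjusted with PPP to about 2 × 10^6 platelets/mL and incubated 10 min at 37 °C. ADP final 5 μM; turbidimetric aggregation read, PRP as zero and PPP as 100%.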

Mus musculus [6] = assay: Antiplatelet activity against ADP-induced platelet aggregation in mouse assessed as inhibition of platelet aggregation at 2.5 mg/kg, iv measured after 1 hr by turbidimetric method relative to control; assay type: functional; in short: as §2
[7] = Toxicity in mouse assessed as death at 1500 mg/kg, po administered via gavage measured for 14 days; assay type: organism-based; settings: in vivo, 336 h, time 14 day
In short: (§3)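 Single-dose oral gavage study run under GLP. Forty mice (20 male, 20 female) were randomly split into a treated group and a vehicle group of 20 each (10 male, 10 female). The vehicle group got aqueous sodium carboxymethyl cellulose.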

[8] = Stability in mouse liver microsomes measured after 2 hrs; assay type: ADME, Microsome; settings: read-out: Stability
[9] = Stability of compound in PBS buffer incubated for 1 week at 37 degC; assay type: physicochemical; settings: time 1 weeks, read-out: Stability
Platelet = assay: Potency index, ratio of ticagrelor IC50 to test compound IC50 for antiplatelet activity against ADP-induced human platelet in platelet rich plasma assessed as inhibition of platelet aggregation; assay type: functional
[10] = Stability in mouse liver microsomes measured after 1 hr; assay type: ADME, Microsome; settings: read-out: Stability
P2Y purinoceptor 12 = P2Y purinoceptor 12 (Homo sapiens, UniProt Q9H244); assay: Inhibition of P2Y12 receptor in human platelet assessed as reduction in ADP-induced VASP phosphorylation by flow cytometry; assay type: functional, cell-based
Chain of P2Y purinoceptor 12 (Q9H244 whole entry): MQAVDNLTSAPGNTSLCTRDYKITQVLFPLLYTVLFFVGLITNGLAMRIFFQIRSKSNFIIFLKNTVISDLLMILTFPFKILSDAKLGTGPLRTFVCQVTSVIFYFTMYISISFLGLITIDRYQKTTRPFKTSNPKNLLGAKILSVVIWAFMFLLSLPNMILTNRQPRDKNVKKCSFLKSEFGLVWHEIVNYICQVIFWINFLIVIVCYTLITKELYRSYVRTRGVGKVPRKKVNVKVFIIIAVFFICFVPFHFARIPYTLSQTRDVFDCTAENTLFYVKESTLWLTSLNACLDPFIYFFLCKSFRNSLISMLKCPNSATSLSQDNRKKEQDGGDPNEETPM

[11] = Stability of compound in fasted-state simulated gastric fluid incubated for 1 day; assay type: ADME; settings: read-out: Stability
[12] = Toxicity in mouse assessed as change in body weight at 1500 mg/kg, po administered via gavage measured for 14 days; assay type: organism-based; settings: in vivo, 336 h, time 14 day; in short: as §3
[13] = Toxicity in mouse assessed as bleeding time at 5 mg/kg, po administered via gavage measured after 1 hr by bleeding tail test (reference value: 5.2 mins); assay type: organism-based; settings: in vivo
[14] = Toxicity in mouse assessed as blood loss at 5 mg/kg, po administered via gavage measured after 1 hr by bleeding tail test (reference value: 34.92 uL); assay type: organism-based; settings: in vivo

Compound	inhibition at 10 µM [1] [%]	IC50 [2] [nM]	inhibition at 3 µM [3] [%]	other results
CCCCNc1nc(SCCC)nc2c1nnn2[C@@H]1C[C@H](OCCO)[C@@H](O)[C@H]1O	40.8	3160	–	–
CCCSc1nc(N/N=C/c2ccc(OC)cc2)c2nnn([C@@H]3C[C@H](O)[C@@H](O)[C@H]3O)c2n1	81.5	1300	71.4	–
CCCSc1nc(NCCCc2ccccc2)c2nnn([C@@H]3C[C@H](O)[C@@H](O)[C@H]3O)c2n1	29.3	–	–	–
CCCSc1nc(N/N=C/c2ccc([N+](=O)[O-])cc2)c2nnn([C@@H]3C[C@H](O)[C@@H](O)[C@H]3O)c2n1	62.7	–	5	–
CCCSc1nc(NCCc2ccccc2)c2nnn([C@@H]3C[C@H](O)[C@@H](O)[C@H]3O)c2n1	33.4	–	–	–
CCCSc1nc(N/N=C/c2ccc(Cl)cc2)c2nnn([C@@H]3C[C@H](OCCO)[C@@H](O)[C@H]3O)c2n1	69.1	–	9.1	–
CCCSc1nc(NCCc2cccc(F)c2)c2nnn([C@@H]3C[C@H](O)[C@@H](O)[C@H]3O)c2n1	68.3	–	–	–
CCCSc1nc(NCCO)c2nnn([C@@H]3C[C@H](O)[C@@H](O)[C@H]3O)c2n1	69.4	–	–	–
CCCSc1nc(NCC)c2nnn([C@@H]3C[C@H](OCCO)[C@@H](O)[C@H]3O)c2n1	21.4	4890	–	–
CCCSc1nc(NCCc2ccc(O)cc2)c2nnn([C@@H]3C[C@H](O)[C@@H](O)[C@H]3O)c2n1	76.8	–	–	–
CCCSc1nc(N/N=C/c2cccc(O)c2)c2nnn([C@@H]3C[C@H](OCCO)[C@@H](O)[C@H]3O)c2n1	100	580	85.4	–
CCCSc1nc(N/N=C/c2cccc([N+](=O)[O-])c2)c2nnn([C@@H]3C[C@H](O)[C@@H](O)[C@H]3O)c2n1	88.6	660	76.3	–
CCCSc1nc(N/N=C/c2ccc(Cl)cc2)c2nnn([C@@H]3C[C@H](O)[C@@H](O)[C@H]3O)c2n1	53.7	–	7	–
CCCSc1nc(N/N=C/c2ccc(F)c(F)c2)c2nnn([C@@H]3C[C@H](OCCO)[C@@H](O)[C@H]3O)c2n1	85.4	–	46.3	–
CCCNc1nc(SCCC)nc2c1nnn2[C@@H]1C[C@H](OCCO)[C@@H](O)[C@H]1O	13.6	–	–	–
CCCSc1nc(N/N=C/c2cccc(O)c2)c2nnn([C@@H]3C[C@H](O)[C@@H](O)[C@H]3O)c2n1	100	200	93.4	remaining at 24 h [4]: 97.4%; inhibition in vivo at 5 mg/kg (Mus musculus [5]): 73.3%; inhibition in vivo at 2.5 mg/kg (Mus musculus [6]): 62.2%; Activity [7]: Non-Toxic; remaining at 2 h [8]: 73.7%; remaining at 168 h [9]: 98.3%; Ratio IC50 (Platelet): 4; remaining at 1 h [10]: 81.2%; IC50 (P2Y purinoceptor 12): 46 nM; remaining at 24 h [11]: 96.7%; Activity [12]: Non-Toxic; Time [13]: 10.4 min; Activity [14]: 44.5 µL
CCCSc1nc(N/N=C/c2ccc([N+](=O)[O-])cc2)c2nnn([C@@H]3C[C@H](OCCO)[C@@H](O)[C@H]3O)c2n1	90.9	–	70.9	–
CCCSc1nc(NC2CC2)c2nnn([C@@H]3C[C@H](O)[C@@H](O)[C@H]3O)c2n1	86.3	820	–	–
CCCSc1nc(NC2CC2)c2nnn([C@@H]3C[C@H](OCCO)[C@@H](O)[C@H]3O)c2n1	14.8	–	–	–
CCCSc1nc(N/N=C/c2ccccc2Cl)c2nnn([C@@H]3C[C@H](O)[C@@H](O)[C@H]3O)c2n1	83.2	–	51.6	–

Compound	inhibition at 10 µM [1] [%]	IC50 [2] [nM]	inhibition at 3 µM [3] [%]	other results
CCCSc1nc(N/N=C/c2cccc([N+](=O)[O-])c2)c2nnn([C@@H]3C[C@H](OCCO)[C@@H](O)[C@H]3O)c2n1	95.5	–	77.3	–
CCCSc1nc(N/N=C/c2ccccc2OC)c2nnn([C@@H]3C[C@H](O)[C@@H](O)[C@H]3O)c2n1	48.7	–	11.7	–
CCCSc1nc(N/N=C/c2ccccn2)c2nnn([C@@H]3C[C@H](O)[C@@H](O)[C@H]3O)c2n1	71.7	–	36.4	–
CCCSc1nc(NC2CCCC2)c2nnn([C@@H]3C[C@H](OCCO)[C@@H](O)[C@H]3O)c2n1	8.1	–	–	–
CCCSc1nc(N/N=C/c2ccc(O)cc2)c2nnn([C@@H]3C[C@H](O)[C@@H](O)[C@H]3O)c2n1	100	780	86.3	–
CCCSc1nc(NCCCO)c2nnn([C@@H]3C[C@H](O)[C@@H](O)[C@H]3O)c2n1	70.3	1780	–	–
CCCSc1nc(NCCCO)c2nnn([C@@H]3C[C@H](OCCO)[C@@H](O)[C@H]3O)c2n1	13.9	–	–	–
CCCSc1nc(N/N=C/c2ccccc2)c2nnn([C@@H]3C[C@H](O)[C@@H](O)[C@H]3O)c2n1	100	450	81.6	Ratio IC50 (Platelet): 2
CCCCNc1nc(SCCC)nc2c1nnn2[C@@H]1C[C@H](O)[C@@H](O)[C@H]1O	85.4	–	–	–
CCCSc1nc(NC2CCCCC2)c2nnn([C@@H]3C[C@H](OCCO)[C@@H](O)[C@H]3O)c2n1	5.3	–	–	–
CCCNc1nc(SCCC)nc2c1nnn2[C@@H]1C[C@H](O)[C@@H](O)[C@H]1O	68.6	–	–	–
CCCSc1nc(NCC(C)C)c2nnn([C@@H]3C[C@H](OCCO)[C@@H](O)[C@H]3O)c2n1	7.8	–	–	–
CCCSc1nc(N/N=C/c2cccs2)c2nnn([C@@H]3C[C@H](O)[C@@H](O)[C@H]3O)c2n1	95.4	400	80.5	–
CCCSc1nc(NCCO)c2nnn([C@@H]3C[C@H](OCCO)[C@@H](O)[C@H]3O)c2n1	15.2	–	–	–
CCCSc1nc(N[C@@H]2C[C@H]2c2ccc(F)c(F)c2)c2nnn([C@@H]3C[C@H](OCCO)[C@@H](O)[C@H]3O)c2n1 [TICAGRELOR]	92.7	740	78.6	inhibition in vivo at 5 mg/kg (Mus musculus [5]): 69.4%; inhibition in vivo at 2.5 mg/kg (Mus musculus [6]): 52.2%; IC50 (P2Y purinoceptor 12): 39 nM; Time [13]: > 20 min; Activity [14]: 73.25 µL
CCCSc1nc(N/N=C/c2ccc(F)c(F)c2)c2nnn([C@@H]3C[C@H](O)[C@@H](O)[C@H]3O)c2n1	96.5	–	62.7	–
CCCSc1nc(N/N=C/c2ccc(Cl)cc2Cl)c2nnn([C@@H]3C[C@H](O)[C@@H](O)[C@H]3O)c2n1	50.1	–	–	–
CCCSc1nc(N/N=C/c2ccc(O)cc2O)c2nnn([C@@H]3C[C@H](O)[C@@H](O)[C@H]3O)c2n1	98.3	–	63.4	–
CCCSc1nc(N/N=C/c2ccccc2O)c2nnn([C@@H]3C[C@H](O)[C@@H](O)[C@H]3O)c2n1	92.1	670	83.6	–
CCCSc1nc(N/N=C/c2ccc(OC)c(OC)c2)c2nnn([C@@H]3C[C@H](O)[C@@H](O)[C@H]3O)c2n1	78.3	–	33.4	–
